Published values from different studies.
Compare with care: the assays were run in different laboratories. Converted amounts (≈) assume the structure as drawn.
Organism: Candida albicans

COc1ccccc1Cc1cc(C)cc(=O)n1O  MIC80 (microbial growth; ATCC90028): 2.7 µM (≈ 0.662 µg/mL)
CCCCCOc1ccc(-c2cc(-c3ccc(C(=O)N[C@H]4C[C@@H](O)[C@@H](O)NC(=O)[C@@H]5[C@@H](O)[C@@H](C)CN5C(=O)[C@H]([C@H](O)CC(N)=O)NC(=O)[C@H]([C@H](O)[C@@H](O)c5ccc(O)c(OS(=O)(=O)O)c5)NC(=O)[C@@H]5C[C@@H](O)CN5C(=O)[C@H]([C@@H](C)O)NC4=O)cc3)no2)cc1  MIC50 (microbial growth): 0.01 µg/mL (≈ 0.00787 µM)
Cc1cc(CC2CCCCC2)n(O)c(=O)c1  MIC80 (microbial growth; ATCC90028): 1.5 µM (≈ 0.332 µg/mL)
C[C@@H]1[C@H](O)[C@@H](C)/C=C/C=C/C=C/C=C/C=C/C=C/C=C/[C@H](O[C@@H]2O[C@H](C)[C@@H](O)[C@H](N)[C@@H]2O)C[C@@H]2O[C@](O)(C[C@@H](O)C[C@@H](O)[C@H](O)CC[C@@H](O)C[C@@H](O)CC(=O)O[C@H]1C)C[C@H](O)[C@H]2C(=O)O  IC50 (microbial growth; ATCC90028): 0.13 µg/mL (≈ 0.141 µM)
C=C1C(=O)O[C@@H](CCCCCCCCCCCCC)[C@@H]1C(=O)O  MIC (microbial growth; 28A): 64 µg/mL
Cc1cc(Cc2ccc(Cl)cc2)n(O)c(=O)c1  MIC80 (microbial growth; ATCC90028): 1.7 µM (≈ 0.424 µg/mL)
OC(Cn1cncn1)(Cn1cncn1)c1ccc(F)cc1F  MFC (microbial killing): 40 µM (≈ 12.3 µg/mL)
NOCC(=O)O  MIC (microbial growth; 28A): 1000 µg/mL
O=C(NCc1ccc2c(c1)OCO2)c1ccc(Br)cc1F  MIC (microbial growth; ATCC10231; 72 h): > 200 µM
